We go through eleven molecules from article PMC4589150 (Nature chemical biology, 2015).

The target in assay [1] is GST-53BP1 residues 1702-1972 (BRCT domains fragment) (Homo sapiens, UniProt Q12888). The assay is classed as binding. A digest of the protocol:
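GST-53BP1 (residues 1702-1972; E. coli-expressed, glutathione-affinity purified, dialysed), 200 nM, with probe 1 or probe 2 (5 μM), or with probe 1 plus γH2AX peptide (100 μM). Incubation 20 min on ice, then 365 nm UV for 15 min on ice. Cross-linking read by streptavidin Western blot. Two independent experiments.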

Another assay relates to MDC1. Kind of assay: CLASPI 'selectivity filter' SILAC proteomics in HeLa lysate. Particulars: probes 5 μM, nocodazole-arrested HeLa lysate, SILAC LC-MS/MS. The assay is classed as binding. A digest of the protocol:
(§1)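 Heavy (13C615N4-Arg 22 mg/L, 13C615N2-Lys 50 mg/L) or light SILAC-labelled HeLa S3 cells, nocodazole-arrested, lysed by cryogenic grinding. Lysates photo-cross-linked with γH2AX probe 1 or H2AX probe 2 (5 μM), combined, streptavidin-captured (0.5% SDS, 90 min RT), washed, dithionite-eluted. SDS-PAGE, in-gel trypsin digestion, LC-MS/MS on LTQ-Orbitrap, SILAC ratio quantitation. Forward and reverse label-swap runs.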

A further assay has as its system 53BP1. The description is as above. The assay is classed as binding. As to conditions: probes 5 μM, nocodazole-arrested HeLa lysate, SILAC LC-MS/MS. A digest of the protocol:
as §1

In a further assay the test system is POLG. The description is as above. In kind it is binding. As to conditions: probes 5 μM, nocodazole-arrested HeLa lysate, SILAC LC-MS/MS. A digest of the protocol: as §1
For a further assay, the system named is SIRT1. The assay is described as above. The assay is classed as binding. Particulars: probes 5 μM, nocodazole-arrested HeLa lysate, SILAC LC-MS/MS. In outline:
as §1

The next assay deals with MCM2. Described as above. In kind it is binding. As to conditions: probes 5 μM, nocodazole-arrested HeLa lysate, SILAC LC-MS/MS. In outline:
as §1

For another assay, the target named is T1, fluorescein-SQEY-OH.
T1 sequence (peptide, fluorescein on the N-terminus; free C-terminal carboxylate): SQEY
Kind of assay: fluorescence polarisation. On the technique in general: Polarisation of emitted light reports the rotation of a fluorescent probe.

Assay [2] deals with fluorescein-phospho-SQEY-OH. Kind of assay: fluorescence polarisation.
Another assay has as its target 53BP1-BRCT (Homo sapiens, UniProt Q12888). Briefly: Fluorescence anisotropy competition binding against fluorescein-pSQEY-OH. A digest of the protocol:
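Untagged 53BP1 tandem BRCT (6 μM; GST removed by PreScission, anion-exchange purified) with fluorescein-phospho-SQEY peptide (50 nM) and graded unlabelled competitor peptide. Buffer: 50 mM HEPES pH 7.5, 150 mM NaCl, 1 mM DTT. Anisotropy read after equilibration. IC50 from four-parameter sigmoidal fit. Ki from IC50 using bound/total ligand, receptor and direct-binding Kd.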

Assay [3] addresses histone H4 methylated K20 (Homo sapiens) (UniProt P62805). Particulars: cited from earlier work.
In a further assay the target is T2, MDC1-BRCT (Homo sapiens, UniProt Q14676).
T2 sequence (Q14676 1883-2089): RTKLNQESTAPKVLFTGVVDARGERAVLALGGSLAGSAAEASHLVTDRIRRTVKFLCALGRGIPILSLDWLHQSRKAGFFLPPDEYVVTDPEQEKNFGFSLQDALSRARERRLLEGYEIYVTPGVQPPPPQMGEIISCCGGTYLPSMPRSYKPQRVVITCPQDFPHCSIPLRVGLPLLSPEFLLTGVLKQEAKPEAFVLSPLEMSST
The assay is classed as binding. In outline: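 E. coli-expressed, glutathione-affinity-purified MDC1-BRCT (200 nM) with biotinylated probe 1 (1 μM) and graded γH2AX competitor peptide (Ac-KKATQApSQEY-OH). Incubation 20 min on ice, then 365 nm UV for 15 min on ice. Cross-linked complexes detected by Western blot with streptavidin-based detection. Mean ± s.d., n=3.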

Assay [4] addresses 53BP1-BRCT (53BP1 tandem BRCT domains, residues 1702-1972), untagged (human) (UniProt Q12888). Briefly: fluorescence polarisation.

Non-standard residues stand in square brackets, D forms with d. Residues, ends and D or L forms follow the SMILES beside them. No end group written: not given here. pS = N[C@@H](COP(=O)(O)O)C(=O)O Where only a bound is given, the exact number is not on record here.

Sequence of 53BP1-BRCT (53BP1 tandem BRCT domains, residues 1702-1972), untagged (human) (Q12888 1702-1972): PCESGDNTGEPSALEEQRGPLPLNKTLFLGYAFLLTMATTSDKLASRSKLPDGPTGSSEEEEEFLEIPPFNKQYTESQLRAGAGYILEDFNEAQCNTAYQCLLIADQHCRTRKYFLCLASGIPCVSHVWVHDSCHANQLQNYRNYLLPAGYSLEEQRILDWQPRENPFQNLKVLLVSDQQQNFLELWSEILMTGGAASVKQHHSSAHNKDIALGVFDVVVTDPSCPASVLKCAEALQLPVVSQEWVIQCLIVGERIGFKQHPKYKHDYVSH
Sequence of GST-53BP1 residues 1702-1972 (BRCT domains fragment) (Q12888 1702-1972): as above
Sequence of 53BP1-BRCT (53BP1 tandem BRCT domains, residues 1702-1972), untagged (Q12888 1702-1972): as above
Sequence of 53BP1-BRCT (Q12888 1702-1972): as above

With `CC(=O)N[C@@H](Cc1cn(CCc2ccc(O)c(N=Nc3ccc(C(=O)NCCOCCOCCOCCOCCNC(=O)CCCC[C@@H]4SC[C@@H]5NC(=O)N[C@@H]54)cc3)c2)nn1)C(=O)N[C@@H](CCCCN)C(=O)N[C@@H](CCCCN)C(=O)N[C@@H](C)C(=O)N[C@@H](Cc1ccc(C(=O)c2ccccc2)cc1)C(=O)N[C@@H](CCC(N)=O)C(=O)N[C@@H](C)C(=O)N[C@@H](COP(=O)(O)O)C(=O)N[C@@H](CCC(N)=O)C(=O)N[C@@H](CCC(=O)O)C(=O)N[C@@H](Cc1ccc(O)cc1)C(=O)O` [probe 1], in assay [1] (probe 5 μM, streptavidin Western blot, representative of 2 experiments), the “photo-cross-linking to BRCT domains fragment (in words)” value is “robust cross-linking”. The “enrichment ratio of MDC1, probe 1 relative to probe 2” value with MDC1 is 3.9. In addition, the “enrichment ratio of 53BP1, probe 1 relative to probe 2” value in the assay with 53BP1 amounted to 4.9. In addition, in the assay on POLG, the “enrichment ratio of POLG, probe 1 relative to probe 2” value was 2.5–3.5. In addition, the “enrichment ratio of SIRT1, probe 1 relative to probe 2” value in the assay with SIRT1 was 2.5–3.5. For the same molecule, in the assay with MCM2, the “enrichment ratio of MCM2, probe 1 relative to probe 2” value was 2.5–3.5.
Regarding “53BP1-BRCT (53BP1 tandem BRCT domains, residues 1702-1972), untagged (from UniProt Q12888 1702-1972) (domain or fragment)”, the percent of peptide bound at 50 μM 53BP1-BRCT in the assay with fluorescein-SQEY-OH was 10%. Moreover, in [2], the dissociation constant Kd (in general, the equilibrium constant for the complex coming apart) turned out to be 2.7 µM.
As for `NC(=O)CC[C@H](NC(=O)[C@@H](N)COP(=O)(O)O)C(=O)N[C@@H](CCC(=O)O)C(=O)N[C@@H](Cc1ccc(O)cc1)C(N)=O` [pSQEY-NH2] (H-[pS]QEY-NH2), the inhibition constant Ki (in general, the dissociation constant of the complex between target and ligand, obtained from inhibition or displacement) on 53BP1-BRCT amounted to 25 ± 0.58 µM.
Molecule “53BP1-BRCT R1811Q (from UniProt Q12888 1702-1972) (domain or fragment)” showed a Kd in assay [2] of 35 µM.
As for “53BP1 tandem Tudor (from UniProt Q12888)”, in [3], the equilibrium dissociation constant (Kd) was 20 µM.
As for `NC(=O)CC[C@H](NC(=O)[C@@H](N)COP(=O)(O)O)C(=O)N[C@@H](CCC(=O)O)C(=O)N[C@@H](Cc1ccc(O)cc1)C(=O)O` [pSQEY-OH] (H-[pS]QEY-OH), on 53BP1-BRCT, the Ki is 7.5 ± 1.1 µM.
As for `CC(=O)N[C@@H](CCCCN)C(=O)N[C@@H](CCCCN)C(=O)N[C@@H](C)C(=O)N[C@H](C(=O)N[C@@H](CCC(N)=O)C(=O)N[C@@H](C)C(=O)N[C@@H](COP(=O)(O)O)C(=O)N[C@@H](CCC(N)=O)C(=O)N[C@@H](CCC(=O)O)C(=O)N[C@@H](Cc1ccc(O)cc1)C(=O)O)[C@@H](C)O` [γH2AX peptide, Ac-KKATQApSQEY-OH, reference compound] (Ac-KKATQA[pS]QEY-OH), at MDC1-BRCT, the midpoint of inhibition, the IC50, lay at 4.4 ± 1.6 µM. In addition, in [1], the equilibrium dissociation constant (Kd) was below 100 µM.
In turn, “53BP1-BRCT K1814M (from UniProt Q12888 1702-1972) (domain or fragment)” had a Kd in assay [2] above 70 µM.
Take [pS]QEY-NH2 [phospho-SQEY-NH2]: the Ki in assay [4] was found to be 25 µM.
The same measure, in the same setting: the result for [pS]QEY-OH [unlabeled phospho-SQEY-OH tetrapeptide] reads 7.5 µM; that for [pS]PTF-OH [phospho-SPTF-OH], 46 µM.
